Among the data in ChEMBL document CHEMBL1129264, “Mercaptoacyl dipeptides as orally active dual inhibitors of angiotensin-converting enzyme and neutral endopeptidase” (1996) are inhibition values, retold here.

The structures appear in SMILES notation.

Holding throughout (format): organism-based
Assay [1] addresses T1, Angiotensin-converting enzyme (Rattus norvegicus) (UniProt P47820).
T1 sequence (whole entry): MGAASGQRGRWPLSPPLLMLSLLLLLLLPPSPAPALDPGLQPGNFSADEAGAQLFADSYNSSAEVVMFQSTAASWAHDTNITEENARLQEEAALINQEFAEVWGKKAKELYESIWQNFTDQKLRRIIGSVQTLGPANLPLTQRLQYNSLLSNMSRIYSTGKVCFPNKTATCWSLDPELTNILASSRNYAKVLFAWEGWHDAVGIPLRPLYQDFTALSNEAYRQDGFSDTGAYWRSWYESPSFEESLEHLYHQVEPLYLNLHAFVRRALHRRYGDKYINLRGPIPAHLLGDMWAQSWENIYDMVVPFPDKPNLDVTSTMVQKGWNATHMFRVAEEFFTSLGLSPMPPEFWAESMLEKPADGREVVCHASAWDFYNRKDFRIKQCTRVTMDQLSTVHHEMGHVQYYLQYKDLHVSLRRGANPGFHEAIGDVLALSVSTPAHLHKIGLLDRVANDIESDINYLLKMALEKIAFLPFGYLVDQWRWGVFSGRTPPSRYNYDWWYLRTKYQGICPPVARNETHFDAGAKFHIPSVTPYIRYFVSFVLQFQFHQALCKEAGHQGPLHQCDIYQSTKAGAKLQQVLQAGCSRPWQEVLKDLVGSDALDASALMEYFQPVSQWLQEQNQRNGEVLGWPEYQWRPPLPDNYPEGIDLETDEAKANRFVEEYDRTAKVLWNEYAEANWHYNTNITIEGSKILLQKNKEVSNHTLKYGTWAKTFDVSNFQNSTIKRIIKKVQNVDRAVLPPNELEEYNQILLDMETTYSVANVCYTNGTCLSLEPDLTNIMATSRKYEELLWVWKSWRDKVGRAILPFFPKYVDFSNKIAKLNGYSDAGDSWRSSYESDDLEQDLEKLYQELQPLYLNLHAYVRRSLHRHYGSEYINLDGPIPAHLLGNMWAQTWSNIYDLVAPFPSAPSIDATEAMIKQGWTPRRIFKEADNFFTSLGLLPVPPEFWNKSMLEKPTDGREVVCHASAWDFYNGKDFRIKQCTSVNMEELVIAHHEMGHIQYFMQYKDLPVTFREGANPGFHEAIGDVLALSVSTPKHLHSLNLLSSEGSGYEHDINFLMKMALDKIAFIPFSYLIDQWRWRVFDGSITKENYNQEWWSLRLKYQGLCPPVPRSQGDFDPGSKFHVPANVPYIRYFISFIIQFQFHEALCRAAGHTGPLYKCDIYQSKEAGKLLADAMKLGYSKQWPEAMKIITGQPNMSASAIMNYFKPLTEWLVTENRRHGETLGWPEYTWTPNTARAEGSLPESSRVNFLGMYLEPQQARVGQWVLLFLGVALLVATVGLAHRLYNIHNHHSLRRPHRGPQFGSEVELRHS
The assay can be described thus: Compound was tested for plasma inhibition of Angiotensin I converting enzyme activity in the conscious rat. Expressed as Inhibition of AI pressor response at 4 hr at a dose of 12.7 mg/kg po. Also noted: dose 12.7 mg/kg. The gist of the method:
(§1)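 Male conscious normotensive Sprague-Dawley rats (275-390 g), given femoral arterial and venous catheters under methohexital sodium (75 mg/kg ip) anesthesia. Next day, pressor responses to three angiotensin-I challenges (300 ng/kg iv) recorded by direct arterial pressure. Compound then dosed orally, and AI challenge repeated at set times. Each post-dose response compared with the mean of the three baseline responses, giving % inhibition.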

Assay [2] has as its target T1, Angiotensin-converting enzyme (Rattus norvegicus). The experiment in a line: Compound was tested for plasma inhibition of Angiotensin I converting enzyme activity in the conscious rat. Expressed as Inhibition of AI pressor response at 6 hr at a dose of 12.7 mg/kg po. Also noted: dose 12.7 mg/kg. In a few lines:
(§2)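 Male conscious normotensive Sprague-Dawley rats (275-390 g), prepared under methohexital sodium (75 mg/kg ip) with femoral arterial and venous catheters. The next day, pressor responses to three angiotensin-I challenges (300 ng/kg iv) were recorded. Compound was then given orally and angiotensin-I challenges were repeated at set times. Percent inhibition is relative to the mean of the three baseline responses.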

The target is the same in assay [3]. The assay can be described thus: Compound was tested for plasma inhibition of Angiotensin I converting enzyme activity in the conscious rat. Expressed as Inhibition of AI pressor response at 2 hr at a dose of 12.7 mg/kg po. Also noted: dose 12.7 mg/kg. In a few lines:
as §1

The target is the same in assay [4]. The experiment in a line: Compound was tested for plasma inhibition of Angiotensin I converting enzyme activity in the conscious rat. Expressed as Inhibition of AI pressor response at 1 hr at a dose of 12.7 mg/kg po. Also noted: dose 12.7 mg/kg. The gist of the method: as §1
Assay [5] shares this target. The assay can be described thus: Compound was tested for plasma inhibition of Angiotensin I converting enzyme activity in the conscious rat. Expressed as Inhibition of AI pressor response at 4 hr at a dose of 12.8 mg/kg po. Also noted: dose 12.8 mg/kg. In a few lines: as §1
Assay [6] shares this target. The assay can be described thus: Compound was tested for plasma inhibition of Angiotensin I converting enzyme activity in the conscious rat. Expressed as Inhibition of AI pressor response at 2 hr at a dose of 12.8 mg/kg po. Also noted: dose 12.8 mg/kg. The gist of the method: as §1
For assay [7] the target is unchanged. The assay can be described thus: Compound was tested for plasma inhibition of Angiotensin I converting enzyme activity in the conscious rat. Expressed as Inhibition of AI pressor response at 1 hr at a dose of 12.8 mg/kg po. Also noted: dose 12.8 mg/kg. In a few lines: as §1
The target is the same in assay [8]. The experiment in a line: Compound was tested for plasma inhibition of Angiotensin I converting enzyme activity in the conscious rat. Expressed as Inhibition of AI pressor response at 6 hr at a dose of 12.8 mg/kg po. Also noted: dose 12.8 mg/kg. In a few lines:
as §2

The target is the same in assay [9]. The assay can be described thus: Compound was tested for plasma inhibition of Angiotensin I converting enzyme activity in the conscious rat. Expressed as Inhibition of AI pressor response at 1 hr at a dose of 10 mg/kg po. Also noted: dose 10 mg/kg. The gist of the method:
as §1

For assay [10] the target is unchanged. The assay can be described thus: Compound was tested for plasma inhibition of Angiotensin I converting enzyme activity in the conscious rat. Expressed as Inhibition of AI pressor response at 2 hr at a dose of 10 mg/kg po. Also noted: dose 10 mg/kg. The gist of the method:
as §1

Assay [11] shares this target. The experiment in a line: Compound was tested for plasma inhibition of Angiotensin I converting enzyme activity in the conscious rat. Expressed as Inhibition of AI pressor response at 4 hr at a dose of 10 mg/kg po. Also noted: dose 10 mg/kg. The gist of the method: as §1
Assay [12] has the same target. The experiment in a line: Compound was tested for plasma inhibition of Angiotensin I converting enzyme activity in the conscious rat. Expressed as Inhibition of AI pressor response at 6 hr at a dose of 10 mg/kg po. Also noted: dose 10 mg/kg. The gist of the method: as §2
Assay [13] shares this target. The assay can be described thus: Compound was tested for plasma inhibition of Angiotensin I converting enzyme activity in the conscious rat. Expressed as Inhibition of AI pressor response at 2 hr at a dose of 11.7 mg/kg po. Also noted: dose 11.7 mg/kg. In a few lines: as §1
For assay [14] the target is unchanged. The experiment in a line: Compound was tested for plasma inhibition of Angiotensin I converting enzyme activity in the conscious rat. Expressed as Inhibition of AI pressor response at 1 hr at a dose of 11.7 mg/kg po. Also noted: dose 11.7 mg/kg. In a few lines:
as §1

Assay [15] has the same target. The experiment in a line: Compound was tested for plasma inhibition of Angiotensin I converting enzyme activity in the conscious rat. Expressed as Inhibition of AI pressor response at 6 hr at a dose of 11.7 mg/kg po. Also noted: dose 11.7 mg/kg. In a few lines:
as §2

The target is the same in assay [16]. The assay can be described thus: Compound was tested for plasma inhibition of Angiotensin I converting enzyme activity in the conscious rat. Expressed as Inhibition of AI pressor response at 4 hr at a dose of 11.7 mg/kg po. Also noted: dose 11.7 mg/kg. The gist of the method:
as §1

The target is the same in assay [17]. The assay can be described thus: Compound was tested for plasma inhibition of Angiotensin I converting enzyme activity in the conscious rat. Expressed as Inhibition of AI pressor response at 6 hr at a dose of 13.1 mg/kg po. Also noted: dose 13.1 mg/kg. In a few lines: as §2
Assay [18] shares this target. The assay can be described thus: Compound was tested for plasma inhibition of Angiotensin I converting enzyme activity in the conscious rat. Expressed as Inhibition of AI pressor response at 1 hr at a dose of 13.1 mg/kg po. Also noted: dose 13.1 mg/kg. In a few lines: as §1
The target is the same in assay [19]. The assay can be described thus: Compound was tested for plasma inhibition of Angiotensin I converting enzyme activity in the conscious rat. Expressed as Inhibition of AI pressor response at 4 hr at a dose of 13.1 mg/kg po. Also noted: dose 13.1 mg/kg. In a few lines:
as §2

The target is the same in assay [20]. The assay can be described thus: Compound was tested for plasma inhibition of Angiotensin I converting enzyme activity in the conscious rat. Expressed as Inhibition of AI pressor response at 2 hr at a dose of 13.1 mg/kg po. Also noted: dose 13.1 mg/kg. The gist of the method: as §1
Assay [21] has the same target. The experiment in a line: Compound was tested for plasma inhibition of Angiotensin I converting enzyme activity in the conscious rat. Expressed as Inhibition of AI pressor response at 2 hr at a dose of 14.3 mg/kg po. Also noted: dose 14.3 mg/kg. In a few lines: as §1
Assay [22] shares this target. The experiment in a line: Compound was tested for plasma inhibition of Angiotensin I converting enzyme activity in the conscious rat. Expressed as Inhibition of AI pressor response at 4 hr at a dose of 14.3 mg/kg po. Also noted: dose 14.3 mg/kg. In a few lines: as §2
Assay [23] shares this target. The experiment in a line: Compound was tested for plasma inhibition of Angiotensin I converting enzyme activity in the conscious rat. Expressed as Inhibition of AI pressor response at 1 hr at a dose of 14.3 mg/kg po. Also noted: dose 14.3 mg/kg. The gist of the method:
as §1

The target is the same in assay [24]. The experiment in a line: Compound was tested for plasma inhibition of Angiotensin I converting enzyme activity in the conscious rat. Expressed as Inhibition of AI pressor response at 6 hr at a dose of 14.3 mg/kg po. Also noted: dose 14.3 mg/kg. The gist of the method: as §2

With `CC(=O)S[C@@H](C(=O)NC1(C(=O)N[C@@H](Cc2ccc(O)cc2)C(=O)OC2CCCC2)CCCC1)C(C)C`, the inhibition (as a rule, the share of the control response that was lost under treatment) in assay [1] amounted to 33%; in assay [2], 29%; in [3] it was 51%; in assay [4] it was 58%.
With `CCOC(=O)[C@H](Cc1ccc(O)cc1)NC(=O)C1(NC(=O)[C@H](SC(=O)CN(C)C)C(C)C)CCCC1`, the inhibition in assay [5] worked out at 35%; in assay [6] it was 63%; in assay [7], 70%; in [8], 18%.
For the compound `CCOC(=O)[C@H](CCc1ccccc1)N[C@H]1CCc2ccccc2N(CC(=O)O)C1=O`, the inhibition in [9] was 100%; in [10], 77%; in assay [11], 39%; in assay [12], 16%.
On to `CCOC(=O)[C@H](Cc1ccc(OC)cc1)NC(=O)C1(NC(=O)[C@H](SC(=O)COC)C(C)C)CCCC1`, for which the inhibition stood at 91% in [13], 81% in assay [14], 52% in [15] and 76% in assay [16].
With `CCCCOC(=O)[C@H](Cc1ccc(O)cc1)NC(=O)C1(NC(=O)[C@H](SC(=O)COC)C(C)C)CCCC1`, the inhibition in assay [17] stood at 54%; in [18] it was 76%; in [19], 58%; in assay [20], 75%.
For `CCOC(=O)[C@H](Cc1ccc(OC(=O)c2ccccc2)cc1)NC(=O)C1(NC(=O)[C@H](SC(C)=O)C(C)C)CCCC1`, the inhibition is 30% in assay [21], 36% in assay [22], 45% in assay [23] and 10% in [24].
In the case of `CCOC(=O)[C@H](Cc1ccc(O)cc1)NC(=O)C1(NC(=O)[C@H](SC(=O)C(C)(C)C)C(C)C)CCCC1`, the inhibition stood at 14% in [5], 17% in [6], 8% in [7] and 19% in assay [8].
Turning to `CCOC(=O)[C@H](Cc1ccc(OC(=O)CC)cc1)NC(=O)C1(NC(=O)[C@H](SC(C)=O)C(C)C)CCCC1`, the inhibition was found to be 4% in assay [17], 50% in assay [18], 23% in assay [19] and 35% in assay [20].
